Screening data as filed in PubChem BioAssay.
KCNQ1 pot = potentiators or activators of KCNQ1 channel, primary screen, cell-based, thallium flux, high-throughput; 0.35% of 310,000 active; CHO-K1 KCNQ1, thallium flux FluxOR fluorescence; stronger effect = higher value; Potassium voltage-gated channel subfamily KQT member 1 (Homo sapiens), P51787; B-score at 10 µM;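 active = fluorescence ratio B-score, a plate-corrected score, at least three library SD, with initial intensity B-score within 5 SD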
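System: CHO-K1 cells stably expressing KCNQ1 / Medium: assay buffer for compound exposure, DMSO matched across wells / Reagent: thallium- and potassium-containing depolarizing buffer / Compound: one concentration, matched DMSO / Incubation: 20 min compound pretreatment at room temperature / Measured by: kinetic FluxOR fluorescence, 10 s baseline plus 110 s post-stimulus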
KCNQ1 block = inhibitors of human KCNQ1 channel, primary screen, cell-based, thallium flux, high-throughput | 1.3% of 310,000 active | B-score at 10 µM | CHO-K1 KCNQ1, FluxOR thallium flux fluorescence; stronger effect = higher value | Potassium voltage-gated channel subfamily KQT member 1 (Homo sapiens), P51787;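 active = compounds whose thallium flux B-score, printed positive for inhibition, exceeds three library SD while starting fluorescence stays within three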;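 note: channel opened by potassium depolarization with thallium stimulus after 20 min compound exposure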
KCNK9 block = KCNK9 potassium channel inhibitors, primary screen, HEK293 cells, thallium flux; AID 488922, 2010; 1.2% of 310,000 active; FluxOR thallium flux fluorescence; stronger effect = lower value; B-score at 10 µM; Potassium channel subfamily K member 9 (Homo sapiens), Q9NPC2;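 active = ratio B-score over 3 SD below the library mean, with starting fluorescence within 5 SD of its mean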;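 note: negative B-score means less thallium flux so channel inhibition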
hERG protect = hERG rescue from dofetilide block, primary screen, cell-based, CHO-hERG, FluxOR thallium flux, dofetilide IC70; dofetilide IC70 present; Voltage-gated inwardly rectifying potassium channel KCNH2 (Homo sapiens), Q12809; AID 1511, 2009; activation (rescue from dofetilide block), less the hit threshold, % at 10 µM; 0.51% of 310,000 active;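 active = activation above the mean of controls blocked by dofetilide plus 5 SD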;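 note: thallium influx through hERG after potassium depolarization seen as dye fluorescence rise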
Target sequence (Q12809 whole entry, looked up): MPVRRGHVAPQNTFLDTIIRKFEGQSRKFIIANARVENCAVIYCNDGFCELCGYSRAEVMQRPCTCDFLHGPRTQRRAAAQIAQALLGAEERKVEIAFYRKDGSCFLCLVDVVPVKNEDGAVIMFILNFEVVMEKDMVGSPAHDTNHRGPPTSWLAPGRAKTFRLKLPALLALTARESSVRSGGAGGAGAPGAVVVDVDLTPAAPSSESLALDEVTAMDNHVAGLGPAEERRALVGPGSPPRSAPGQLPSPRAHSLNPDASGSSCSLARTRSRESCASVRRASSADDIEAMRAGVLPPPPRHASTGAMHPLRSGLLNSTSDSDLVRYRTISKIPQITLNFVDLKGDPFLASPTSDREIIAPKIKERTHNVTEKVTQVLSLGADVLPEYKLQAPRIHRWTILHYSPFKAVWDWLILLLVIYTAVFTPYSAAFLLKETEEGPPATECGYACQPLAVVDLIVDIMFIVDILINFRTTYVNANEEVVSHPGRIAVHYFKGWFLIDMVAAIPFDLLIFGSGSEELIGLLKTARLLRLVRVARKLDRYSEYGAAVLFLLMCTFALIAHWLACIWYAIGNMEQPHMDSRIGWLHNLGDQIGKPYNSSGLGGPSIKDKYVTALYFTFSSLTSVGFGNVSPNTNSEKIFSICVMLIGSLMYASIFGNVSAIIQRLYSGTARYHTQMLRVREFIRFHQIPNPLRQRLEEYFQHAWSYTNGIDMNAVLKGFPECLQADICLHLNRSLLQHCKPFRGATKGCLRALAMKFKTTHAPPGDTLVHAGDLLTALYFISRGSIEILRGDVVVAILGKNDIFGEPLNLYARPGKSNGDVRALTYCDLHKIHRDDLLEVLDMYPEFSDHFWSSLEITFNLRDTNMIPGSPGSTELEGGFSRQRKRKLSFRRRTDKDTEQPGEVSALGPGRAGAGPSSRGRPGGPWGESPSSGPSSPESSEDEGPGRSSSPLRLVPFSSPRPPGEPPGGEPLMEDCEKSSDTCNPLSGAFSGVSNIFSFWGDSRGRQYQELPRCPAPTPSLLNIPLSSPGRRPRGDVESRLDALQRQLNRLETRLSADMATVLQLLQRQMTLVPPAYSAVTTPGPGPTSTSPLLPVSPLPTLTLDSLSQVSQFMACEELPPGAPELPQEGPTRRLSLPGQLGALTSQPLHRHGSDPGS
KCNK3 block = human KCNK3 channel inhibitors, primary screen, CHO cells, FluxOR thallium flux, B-score; FluxOR fluorescence; stronger effect = lower value; 0.84% of 340,000 active; Potassium channel subfamily K member 3 (Homo sapiens), O14649; AID 602410, 2012; B-score at 10 µM;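 active = B-score under library mean minus 4 SD, starting fluorescence ratio at most library mean plus 5 SD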;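 note: more negative B-score means stronger inhibition of thallium flux through KCNK3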
Large screens that a line does not name were inactive. Hits are enriched below; roughly 3.1% of the tested compounds scored in any of these assays.

O=C(Nc1ncc([N+](=O)[O-])s1)c1ccccc1Br	KCNQ1 block 8
COc1cc(NC(=O)CSc2nc(C)c(C)c(C)n2)cc(OC)c1	hERG protect 7.5
CCOC(=O)c1c(NC(=O)c2nn(CC)cc2Br)c(C#N)cn1-c1ccccc1	KCNK3 block -11
CC(C)NC(=O)c1nc2c(nnn2Cc2cccc(Cl)c2)c(=O)[nH]1	none
CCN1CCC(O)(C(C(=O)O)c2ccccc2)CC1 (centres undefined)	none (no result: KCNQ1 pot, KCNQ1 block, KCNK9 block, hERG protect)
COC(=O)c1ccc2c(c1)C(C)(C)C(/C=C/c1ccc(O)cc1)=[N+]2C	none
COc1cc(/C=C2\SC(=S)N(NS(=O)(=O)c3ccc(C)cc3)C2=O)ccc1O	none
N=C1C(c2ccccc2)=C(O)CN1c1cccc(S(=O)(=O)N2CCCCC2)c1	none
CCCCn1nnc(NC(=O)C(c2ccccc2)c2ccccc2)n1	none
COc1ccccc1N1CCN(C(=O)CCNS(=O)(=O)c2cc(Br)cnc2N)CC1	none
COC(=O)N/N=C/c1cc(C)n(-c2cccc3ccccc23)c1C	KCNK9 block -7
O=C(Nc1ccc(C(O)(C(F)(F)F)C(F)(F)F)cc1)c1ccc(Cl)c([N+](=O)[O-])c1	KCNQ1 block 6
COc1ccc(-n2c(=S)[nH]c3ccccc3c2=S)cc1	KCNQ1 pot 16
CC1CCc2nc3ccccc3c(C(=O)OCC(=O)NC3CCS(=O)(=O)C3)c2C1 (centres undefined)	none
CN(C(=S)NC(=O)c1ccc(F)cc1)C1CCCCC1	KCNQ1 pot 8
COc1ccc(CN(C)C(=O)Cn2cc(C)c(=O)[nH]c2=O)cc1OC	none (no result: KCNQ1 pot, KCNQ1 block, KCNK9 block, hERG protect)
COc1ccccc1/C=C/C(=O)OC(C)CN1CCCCC1 (centres undefined)	none
CN1C(=O)/C(=N\OC(=O)c2cccc3ccccc23)c2ccccc21	KCNQ1 pot 18, hERG protect 11
NC(=O)N/N=C/c1cn(-c2ccccc2)nc1-c1cccnc1	none (no result: KCNK3 block)
Cc1cc(N2CCN(c3ccccc3Cl)CC2)n2cc(-c3ccccc3)nc2n1	KCNK9 block -12.3
CCCCn1nnc(NC(=O)Cc2ccc(Cl)cc2)n1	hERG protect 6.0
CCOc1ccc(S(=O)(=O)N2CCN(Cc3ccco3)CC2)cc1	none
CN(C)S(=O)(=O)c1cccc(C(=O)Nc2ccccc2)c1	none
CC(OC(=O)c1cccc(-n2cnnn2)c1)C(=O)Nc1cccc(Cl)c1 (centres undefined)	none
COc1ccc(C2C(C(C)=O)=C(C)N=c3s/c(=C\c4cc(C)n(C)c4C)c(=O)n32)c(OC)c1 (centres undefined)	KCNQ1 block 9
Cc1c(CCOC(=O)CC23CC4CC(CC(C)(C4)C2)C3)sc[n+]1CC(=O)c1ccccc1	KCNQ1 block 11
COCCn1c(=S)[nH]c2ccccc21	none
O=C(Nc1ccnn1C1CCN(Cc2ccccc2OC(F)F)CC1)c1cccnc1	none
F[B-](F)(F)COc1ccccc1	none (no result: KCNQ1 pot, KCNQ1 block, KCNK9 block, hERG protect)
CCOC(=O)C1=C(C)N=c2s/c(=C/c3ccc(OCC(=O)O)cc3)c(=O)n2C1c1ccc(F)cc1 (centres undefined)	none
O=[N+]([O-])c1cccc(/C=N\N2CCN(Cc3ccccc3Cl)CC2)c1	KCNQ1 block 6
CC(C)n1ncc2c(C(=O)NCCOc3ccccc3F)cc(C3CC3)nc21	none (no result: KCNQ1 pot, KCNQ1 block, KCNK9 block, hERG protect)
CN1CCC(N(C)C(=O)/C(C#N)=C\c2ccc(OC(F)F)cc2)CC1	none (no result: KCNQ1 pot, KCNQ1 block, KCNK9 block, hERG protect)
CC(C)(C)NC(=O)CSc1nc(Cc2ccccc2)nc2ccccc12	none
O=C(O)c1cccc(N/N=C(\N=Nc2ccccc2)c2ccccc2)c1	KCNQ1 block 6
O=P(Cc1cc(Br)cc(Br)c1OCCO)(c1ccccc1)c1ccccc1	KCNK9 block -6.7
Cc1nc(CS(=O)(=O)c2ccc(Cl)cc2)cc(Sc2ccc(Cl)cc2)n1	KCNK9 block -6.6
COc1ccc(OC2CCN(C(=O)Nc3ccc(C)cc3)CC2)cc1	none
CCn1c(O)c(N=NC(=S)NCC2CCCO2)c2ccccc21 (centres undefined)	hERG protect 6.3
COc1ccccc1-c1nc(S(=O)(=O)c2ccc(Cl)cc2)c(N(C)C)o1	hERG protect 5.4
Oc1ccccc1N1CCN(c2ccc3ccccc3n2)CC1	none
CCOC(=O)C1=C(c2ccccc2)OC(N)=C(C#N)C1c1ccc(Cl)s1 (centres undefined)	KCNK9 block -6.6
CCCOc1ccc(C(=O)NNC(=S)NC(=O)c2ccccc2[N+](=O)[O-])cc1	none
Cn1cc([N+](=O)[O-])c(C(=O)N2CCN(Cc3ccc4c(c3)OCO4)CC2)n1	none
Cc1cccc(CCN(C(=O)c2csnn2)C(C(=O)NC2CCCC2)c2ccco2)c1 (centres undefined)	none
CCc1nc(SCC(=O)c2ccc3c(c2)OCCO3)c2ccccc2n1	none
CCN1CCN(C(=O)c2cc3cc(F)ccc3[nH]2)CC1	none
CCCOc1ccc(C(=O)NNC(=S)NC(=O)c2ccccc2)cc1	KCNQ1 pot 34, hERG protect 17
O=C(CCN1CCc2ccccc2CC1)c1ccc2c(c1)OCCO2	KCNQ1 pot 10
CC(C)c1ccc(NC(=S)N(C)CCc2ccccn2)cc1	hERG protect 29
Cc1cc(=S)[nH]c2c(C)cccc12	hERG protect 5.0
COc1ccccc1-n1c(SCC(=O)N2CCOCC2)nc2ccccc2c1=O	none
N#Cc1cc([N+](=O)[O-])c(-n2nnc3ccccc32)c([N+](=O)[O-])c1	KCNQ1 block 8
Cc1cc(Nc2ccccc2)nc(-c2ccccc2O)n1	none
CCCCOP(=O)(OCCCC)C(Nc1ccc(C(=O)OCC)cc1)c1ccncc1 (centres undefined)	KCNQ1 block 6
Cc1cc(SCc2cccc(C(F)(F)F)c2)nc(=O)[nH]1	none
COc1ccc(C(=O)NC(=S)N2CCC(C)CC2)cc1	hERG protect 8.2
O=C(Nc1ccc(C(F)(F)F)cc1)C1(c2ccccc2)CC1	none
Cc1ccccc1NC(=O)CSc1nnc(CNC(=O)c2ccc3c(c2)OCO3)n1C	none
